Reference: ChEMBL document CHEMBL5724801, “EUbOPEN Chemogenomics Library - Multiplex” (2024)
Several values for one entry are separate records, joined by “and”; a condition that tells them apart may be missing. Equal values may be shown once.

System: U2OS
Assay: Multiplex assay against U2OS
Assay type: toxicity, cell-based
Conditions: human
Procedure, shortened: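 Cells were classed with CellPathfinder machine-learning gating, first as Hoechst high-intensity objects or normal cells, then (normal cells) as healthy, pyknosed or fragmented nuclei, and finally (pyknosed cells) as mitotic or apoptotic. Staining of live cells at seeding used Hoechst33342, BioTracker Green Microtubule Cytoskeleton Dye, MitoTracker Red and Annexin V Alexa Fluor 680, with imaging on a CQ1 microscope at 37°C and 5% CO2 after compound addition. Tubulin, mitochondrial-mass and membrane-permeability phenotypes are per cents of healthy-nucleus cells.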

[1] = 12 h, 1 µM, compound concentration 1 uM
[2] = 12 h, 10 µM, compound concentration 10 uM
[3] = 24 h, 1 µM, compound concentration 1 uM
[4] = 24 h, 10 µM, compound concentration 10 uM
[5] = 48 h, 1 µM, compound concentration 1 uM
[6] = 48 h, 10 µM, compound concentration 10 uM

In the case of `CCn1c(-c2ccncc2)cc2c1CCNC2=O`, the “Population Apoptotic (%)” value [1] is reported as 53.12% and 58.33%, the “Population Fragmented Nuclei (%)” value [1] is reported as 2.21% and 6.71% and the “Population Healthy Nuclei (%)” value [1] is reported as 88.95% and 78.66%. The “Population Hoechst High Intensity Objects (%)” value [1] was 0%, the “Population Membrane Permeable-Phenotype (%)” value [1] was 0.93% and 4.65% and the “Population Mitochondria Different-Phenotype (%)” value [1] was 0.31% and 6.98%. For the same molecule, the “Population Mitotic Cells (%)” value [1] was 46.88% and 41.67%, the “Population Normal (%)” value [1] was 100% and the “Population Pyknosed Nuclei (%)” value [1] was 8.84% and 14.63%. For the same molecule, the “Population Tubulin-Different-Phenotype (%)” value [1] was 1.24% and 3.88%, the “Total Cell Count” value [1] was 362 and 164 and the “Population Apoptotic (%)” value [2] was 43.94% and 36.59%. For the same molecule, the “Population Fragmented Nuclei (%)” value [2] was 4.31% and 5.7%, the “Population Healthy Nuclei (%)” value [2] was 69.8% and 68.35% and the “Population Hoechst High Intensity Objects (%)” value [2] was 0%. The “Population Membrane Permeable-Phenotype (%)” value [2] was 3.93% and 8.33%, the “Population Mitochondria Different-Phenotype (%)” value [2] was 0% and 6.48% and the “Population Mitotic Cells (%)” value [2] was 56.06% and 63.41%. The “Population Normal (%)” value [2] was 100%, the “Population Pyknosed Nuclei (%)” value [2] was 25.88% and 25.95% and the “Population Tubulin-Different-Phenotype (%)” value [2] was 2.25% and 1.85%. For the same molecule, the “Total Cell Count” value [2] was 255 and 158, the “Population Apoptotic (%)” value [3] was 59.26% and 60% and the “Population Fragmented Nuclei (%)” value [3] was 3.6% and 7.14%. For the same molecule, the “Population Healthy Nuclei (%)” value [3] was 75.58% and 63.1%, the “Population Hoechst High Intensity Objects (%)” value [3] was 0% and the “Population Membrane Permeable-Phenotype (%)” value [3] was 1.02% and 6.6%. For the same molecule, the “Population Mitochondria Different-Phenotype (%)” value [3] was 0% and 13.21%, the “Population Mitotic Cells (%)” value [3] was 40.74% and 40% and the “Population Normal (%)” value [3] was 100%. For the same molecule, the “Population Pyknosed Nuclei (%)” value [3] was 20.82% and 29.76%, the “Population Tubulin-Different-Phenotype (%)” value [3] was 1.02% and 5.66% and the “Total Cell Count” value [3] was 389 and 168. The “Population Apoptotic (%)” value [4] was 46.96% and 46.84%, the “Population Fragmented Nuclei (%)” value [4] was 11.97% and 16.77% and the “Population Healthy Nuclei (%)” value [4] was 43.63% and 34.16%. For the same molecule, the “Population Hoechst High Intensity Objects (%)” value [4] was 0%, the “Population Membrane Permeable-Phenotype (%)” value [4] was 1.77% and 9.09% and the “Population Mitochondria Different-Phenotype (%)” value [4] was 0% and 9.09%. For the same molecule, the “Population Mitotic Cells (%)” value [4] was 53.04% and 53.16%, the “Population Normal (%)” value [4] was 100% and the “Population Pyknosed Nuclei (%)” value [4] was 44.4% and 49.07%. For the same molecule, the “Population Tubulin-Different-Phenotype (%)” value [4] was 3.54% and 5.45%, the “Total Cell Count” value [4] was 259 and 161 and the “Population Apoptotic (%)” value [5] was 67.24% and 64.84%. For the same molecule, the “Population Fragmented Nuclei (%)” value [5] was 5.9% and 9.91%, the “Population Healthy Nuclei (%)” value [5] was 56.11% and 49.1% and the “Population Hoechst High Intensity Objects (%)” value [5] was 0%. For the same molecule, the “Population Membrane Permeable-Phenotype (%)” value [5] was 3.5% and 6.42%, the “Population Mitochondria Different-Phenotype (%)” value [5] was 0% and 4.59% and the “Population Mitotic Cells (%)” value [5] was 32.76% and 35.16%. For the same molecule, the “Population Normal (%)” value [5] was 100%, the “Population Pyknosed Nuclei (%)” value [5] was 37.99% and 40.99% and the “Population Tubulin-Different-Phenotype (%)” value [5] was 7.39% and 6.42%. The “Total Cell Count” value [5] was 458 and 222, the “Population Apoptotic (%)” value [6] was 66.29% and 76.67% and the “Population Fragmented Nuclei (%)” value [6] was 10.3% and 11.18%. For the same molecule, the “Population Healthy Nuclei (%)” value [6] was 14.59% and 9.87%, the “Population Hoechst High Intensity Objects (%)” value [6] was 0% and 0.65% and the “Population Mitochondria Different-Phenotype (%)” value [6] was 0%. For the same molecule, the “Population Mitotic Cells (%)” value [6] was 33.71% and 23.33%, the “Population Normal (%)” value [6] was 100% and 99.35% and the “Population Pyknosed Nuclei (%)” value [6] was 75.11% and 78.95%. The “Population Tubulin-Different-Phenotype (%)” value [6] was 23.53% and 26.67% and the “Total Cell Count” value [6] was 233 and 153.

`Cc1cnc(-c2cc(N3CCN(C(=O)CCS(C)(=O)=O)CC3)ncc2Cl)c(C)c1` was tested, and the “Population Apoptotic (%)” value [1] was 86% and 100%, the “Population Fragmented Nuclei (%)” value [1] was 37% and 18% and the “Population Healthy Nuclei (%)” value [1] was 54% and 73%. For the same molecule, the “Population Hoechst High Intensity Objects (%)” value [1] was 2% and 1%, the “Population Membrane Permeable-Phenotype (%)” value [1] was 10% and the “Population Mitochondria Different-Phenotype (%)” value [1] was 1% and 7%. The “Population Mitotic Cells (%)” value [1] was 13% and 0%, the “Population Normal (%)” value [1] was 97% and 98% and the “Population Pyknosed Nuclei (%)” value [1] was 8%. The “Population Tubulin-Different-Phenotype (%)” value [1] was 2% and 7%, the “Total Cell Count” value [1] was 183 and 111 and the “Population Apoptotic (%)” value [2] was 85% and 75%. For the same molecule, the “Population Fragmented Nuclei (%)” value [2] was 24% and 17%, the “Population Healthy Nuclei (%)” value [2] was 67% and 73% and the “Population Hoechst High Intensity Objects (%)” value [2] was 1%. The “Population Mitochondria Different-Phenotype (%)” value [2] was 3% and 7%, the “Population Mitotic Cells (%)” value [2] was 14% and 25% and the “Population Normal (%)” value [2] was 98%. For the same molecule, the “Population Pyknosed Nuclei (%)” value [2] was 8% and 9%, the “Total Cell Count” value [2] was 258 and 88 and the “Population Apoptotic (%)” value [3] was 80% and 90%. For the same molecule, the “Population Fragmented Nuclei (%)” value [3] was 30% and 17%, the “Population Healthy Nuclei (%)” value [3] was 62% and 75% and the “Population Hoechst High Intensity Objects (%)” value [3] was 2%. For the same molecule, the “Population Membrane Permeable-Phenotype (%)” value [3] was 5% and 8%, the “Population Mitochondria Different-Phenotype (%)” value [3] was 3% and 5% and the “Population Mitotic Cells (%)” value [3] was 20% and 10%. For the same molecule, the “Population Normal (%)” value [3] was 97%, the “Population Pyknosed Nuclei (%)” value [3] was 6% and 7% and the “Population Tubulin-Different-Phenotype (%)” value [3] was 2% and 8%. For the same molecule, the “Total Cell Count” value [3] was 220 and 136, the “Population Apoptotic (%)” value [4] was 80% and 85% and the “Population Fragmented Nuclei (%)” value [4] was 20% and 21%. For the same molecule, the “Population Healthy Nuclei (%)” value [4] was 74% and 64%, the “Population Hoechst High Intensity Objects (%)” value [4] was 2% and 0% and the “Population Mitochondria Different-Phenotype (%)” value [4] was 2% and 1%. The “Population Mitotic Cells (%)” value [4] was 20% and 14%, the “Population Normal (%)” value [4] was 97% and 99% and the “Population Pyknosed Nuclei (%)” value [4] was 4% and 13%. For the same molecule, the “Population Tubulin-Different-Phenotype (%)” value [4] was 0% and 7%, the “Total Cell Count” value [4] was 309 and 103 and the “Population Apoptotic (%)” value [5] was 78% and 95%. The “Population Fragmented Nuclei (%)” value [5] was 29% and 15%, the “Population Healthy Nuclei (%)” value [5] was 63% and 73% and the “Population Hoechst High Intensity Objects (%)” value [5] was 0% and 1%. For the same molecule, the “Population Membrane Permeable-Phenotype (%)” value [5] was 3% and 4%, the “Population Mitochondria Different-Phenotype (%)” value [5] was 2% and 5% and the “Population Normal (%)” value [5] was 99% and 98%. The “Population Pyknosed Nuclei (%)” value [5] was 7% and 10%, the “Population Tubulin-Different-Phenotype (%)” value [5] was 1% and 3% and the “Total Cell Count” value [5] was 325 and 184. The “Population Apoptotic (%)” value [6] was 94% and 100%, the “Population Fragmented Nuclei (%)” value [6] was 11% and 22% and the “Population Healthy Nuclei (%)” value [6] was 80% and 71%. For the same molecule, the “Population Hoechst High Intensity Objects (%)” value [6] was 1% and 3%, the “Population Membrane Permeable-Phenotype (%)” value [6] was 4% and 13% and the “Population Mitochondria Different-Phenotype (%)” value [6] was 2% and 7%. The “Population Mitotic Cells (%)” value [6] was 5% and 0%, the “Population Normal (%)” value [6] was 98% and 96% and the “Population Pyknosed Nuclei (%)” value [6] was 7% and 5%. For the same molecule, the “Population Tubulin-Different-Phenotype (%)” value [6] was 2% and 7%.
